From PubChem BioAssay
SIAE inh = blocks human sialic acid acetylesterase. Q9HAT2. SIAE FP-Rh probe binding, fluorescence polarization. inhibition, % at 9.66 µM. hit rate 0.69% among 370,000. AID 1053197;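 active means inhibition above a cutoff: mean of compounds within the control limits plus 3 SD of those, cut at about 17% in these data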;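 further: 0% = plate median of compound wells and 100% = probe without SIAE protein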
RBBP9 inh = blocks human serine hydrolase RBBP9; O75884; hit rate 0.2% among 220,000; inhibition, % at 7.94 µM; recombinant RBBP9, FP-Rh probe fluorescence polarization;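 active means inhibition above the campaign mean of all tested compounds plus 3 SD, cut at about 14% in these data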;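 further: plate controls were DMSO wells with RBBP9 for no effect and wells lacking RBBP9 protein for full effect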
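System: RBBP9 protein / Quantity: 2.5 µM RBBP9 dispensing solution, before mixing / Also added: Serine-hydrolase probe FP-Rh, 375 nM pre-mixing / Dosing: 7.94 µM single dose, 0.794% DMSO / Timing: enzyme-compound preincubation 30 min, then probe labeling 45 min, 25 °C / Signal: FP readout at 525/598 nm / Controls: DMSO-treated enzyme wells and wells lacking RBBP9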
HTRA1 inh = HTRA1 (human) protease inhibition. Q92743. recombinant HTRA1, FP-rhodamine activity-based probe, fluorescence polarization. inhibition, % at 5.96 µM. hit rate 0.5% among 340,000; in the data active means inhibition above about 36%;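 further: 0% = enzyme with DMSO and 100% = wells lacking enzyme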
Target sequence (Q92743 whole entry, looked up): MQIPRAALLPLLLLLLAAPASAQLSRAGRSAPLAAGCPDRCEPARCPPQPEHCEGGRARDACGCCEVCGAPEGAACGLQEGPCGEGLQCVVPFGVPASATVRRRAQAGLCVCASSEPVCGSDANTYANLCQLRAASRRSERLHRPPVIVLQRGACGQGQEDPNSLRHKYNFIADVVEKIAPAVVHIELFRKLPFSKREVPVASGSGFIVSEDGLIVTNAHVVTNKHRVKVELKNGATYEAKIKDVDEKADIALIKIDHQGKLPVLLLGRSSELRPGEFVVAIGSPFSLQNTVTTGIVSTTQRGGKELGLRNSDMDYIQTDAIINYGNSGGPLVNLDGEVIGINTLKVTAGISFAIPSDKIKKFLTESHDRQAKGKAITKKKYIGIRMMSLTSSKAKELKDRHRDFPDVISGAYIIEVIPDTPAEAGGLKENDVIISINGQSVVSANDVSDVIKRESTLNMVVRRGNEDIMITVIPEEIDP
ABHD4 inh = inhibitors of mouse ABHD4; Q8VD66; purified mABHD4, FP-Rh probe fluorescence polarization; inhibition, % at 8.92 µM; hit rate 0.54% among 370,000; AID 720543;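 active means inhibition exceeding the mean over every tested compound plus 3 SD, cut at about 30% in these data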;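 further: 0% = plate median of compound wells and 100% = S159A mutant with DMSO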
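Assay system: Wild-type mouse ABHD4 protein | Medium: HEPES pH 7.0 buffer, 150 mM NaCl, 0.01% Pluronic F-127 | Incubation: Enzyme–compound pre-incubation 45 min, then probe 60 min, both 25 °C | Technique: Fluorescence polarization with parallel and perpendicular emission, 525/598 nm | Evaluation: % inhibition of FP-Rh probe binding versus controls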
HTRA1 inh conf = confirmation of human HTRA1 inhibitors; AID 540248; inhibition, % at 5.96 µM; shares compounds with HTRA1 inh; hit rate 66% among 1,600; recombinant HTRA1, FP-rhodamine activity-based probe, fluorescence polarization;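 active means mean inhibition over three repeats above a set limit taken from the earlier primary screen, cut at about 37% in these data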;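 further: 0% = HTRA1 with DMSO and 100% = wells lacking HTRA1; inhibitors block probe binding so polarization drops and inhibition rises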
The depositor's hits bear a star; . = no result given. Hits are enriched below; roughly 1.4% of the tested compounds scored in any of these assays.

SMILES	SIAE inh	RBBP9 inh	HTRA1 inh	ABHD4 inh	HTRA1 inh conf
O=C(O)/C=C\C(=O)Nc1ccccc1C(=O)N1CCN(c2ccc(Cl)cc2)CC1	-1	-1	3	-4	.
Fc1ccc(NC(=S)NNc2ncc(C(F)(F)F)cc2Cl)c(F)c1	5	6	46*	7	69*
O=C(CCN1C(=O)/C(=C/c2ccccc2Cl)SC1=S)NNC(=O)c1ccccc1O	-2	.	55*	-2	70*
COC(=O)C1=C(C)N(Cc2ccc(C(F)(F)F)cc2)C(=NCc2ccc(C(F)(F)F)cc2)NC1c1ccccc1C(F)(F)F (configuration not stated)	-8	.	.	7	.
C/C(=N\NC(=O)c1ccc(-c2ccccc2)cc1)C1C(=O)c2ccccc2C1=O	9	3	36*	22	58*
CCCC(=O)NC(c1ccc(Cl)cc1)c1ccc2cccnc2c1O (configuration not stated)	13	.	46*	18	48*
Cc1[nH][nH]c(=O)c1N=Nc1ccccc1Cl	-1	-5	4	-4	.
O=C1/C(=C\c2cccc(O)c2O)SC(=S)N1Cc1ccccc1	-6	.	54*	13	65*
Cc1ccc(Cn2c(=N)c(C(=O)NCc3ccco3)cc3c(=O)n4ccccc4nc32)cc1	-3	-5	42*	12	-36
Oc1c(C(Nc2nccs2)c2ccc(C(F)(F)F)cc2)ccc2cccnc12 (configuration not stated)	-1	-9	43*	7	54*
NS(=O)(=O)c1ccc2c(c1)C1C=CCC1C(C1CC=CCC1)N2 (configuration not stated)	10	-1	64*	26	38*
O=C(c1ccc(-c2cc(O)c3ncccc3c2)cc1)N1CCNCC1	-1	.	63*	5	50*
Oc1cccc(Nc2c3ccccc3nc3ccccc23)c1	4	.	10	10	.
CCc1noc(C)c1C(=O)Oc1ccc(N(C)S(=O)(=O)c2ccccc2)cc1	5	.	36*	-13	30
COc1cc(CNc2ccc(N3CCCC3)cc2)ccc1OCc1ccccc1F	.	-3	40*	.	18
COc1cc2cccc(OC)c(=O)c2c(OC)c1OC	16	-1	-17	16	.
COc1ccc(-c2cc3ccccc3n2CC(O)Cn2nc(C)cc2C)cc1 (configuration not stated)	13	-2	38*	-8	-11
COc1cccc(C2Nc3c(F)cc(Br)cc3C3C=CCC32)c1OC (configuration not stated)	2	-1	44*	1	-19
COc1ccc2[nH]c(O)c(N=NC(=O)c3ccc(NS(=O)(=O)c4cccs4)cc3)c2c1	17	.	45*	29	34
COc1ccc(S[C@]2(C(=O)N(C)C)CC(=O)N(S(=O)(=O)c3ccc(F)cc3)[C@@H]2c2ccc(OC)cc2)cc1	-6	.	.	-3	.
Cc1nnc(Nc2ccc(C(=O)O)cc2)[nH]c1=O	0	-9	-2	-3	.
CCCCCNC(=O)C(c1cc2ccccc2o1)n1c(=O)c(-c2ccco2)nc2ccccc21 (configuration not stated)	-11	.	.	-22	.
CC(/C=N/Nc1nc(C)cc(=O)[nH]1)=C\c1ccccc1	3	0	5	-1	.
Nc1[nH]n(-c2ccccc2)c(=O)c1N=Nc1ccc(F)cc1	11	.	.	27	.
Nc1sc2c(c1C(=O)NCCc1ccccc1)CCC2	6	-7	0	4	.
c1ccc(CCCN2CCOCC2)cc1	2	.	3	7	.
CCOC(=O)N1CCN(S(=O)(=O)c2ccc(C(=O)Nc3sc4c(c3C(=O)OC)CCN(C)C4)cc2)CC1	-5	.	53*	2	49*
Oc1ccc(CN2CCc3ccccc3C2)c2cccnc12	5	-3	59*	5	65*
Cc1ccc(CNc2ccc(N3CCOCC3)cc2)s1	8	-2	36*	27	3
O=c1cc(CSc2ccccc2)[nH]c2ccccc12	1	.	1	3	.
